# Active and inactive are the calls of the source. The calls are words filed in the database; no cut-off is given here.
# Experiments:
# Salmonella typhimurium [1] = test: Genotoxicity in Salmonella typhimurium TA100 up to 1000 uM after 2 days in presence or absence of liver S9 fraction by Ames test; type: toxicity, organism-based; conditions: salmonella enterica subsp. enterica serovar typhimurium, s9, 48 h
# Procedure, shortened: (§1)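 MiniAMES (MPF format) with Salmonella typhimurium TA98, TA100 and TA1537, with and without S9 metabolic activation. 2-day incubation, top concentration 1000 µM.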
# Salmonella typhimurium [2] = test: Genotoxicity in Salmonella typhimurium TA1537 up to 1000 uM after 2 days in presence or absence of liver S9 fraction by Ames test; type: toxicity, organism-based; conditions: salmonella enterica subsp. enterica serovar typhimurium, s9, 48 h; procedure, shortened: as §1
# Salmonella typhimurium [3] = test: Genotoxicity in Salmonella typhimurium TA98 up to 1000 uM after 2 days in presence or absence of liver S9 fraction by Ames test; type: toxicity, organism-based; conditions: salmonella enterica subsp. enterica serovar typhimurium, s9, 48 h; procedure, shortened: as §1
# [4] = target: Phosphatidylinositol 4-kinase alpha (Homo sapiens) (UniProt P42356); test: Inhibition of PI4K3alpha (unknown origin) at 10 uM
# [5] = target: Phosphatidylinositol 4-kinase type 2-beta (Homo sapiens) (UniProt Q8TCG2); test: Inhibition of recombinant human full length GST-tagged PI4K2beta expressed in insect cells at 10 uM
# Mus musculus [6] = test: Unbound AUC (infinity) in Balb/c mouse at 100 mg/kg, po after 1 hr; type: ADME, organism-based; conditions: in vivo
# Cytochrome P450 3A4 = Cytochrome P450 3A4 (Homo sapiens, UniProt P08684)
# [7] = target: Phosphatidylinositol 4-kinase type 2-alpha (Homo sapiens) (UniProt Q9BTU6); test: Inhibition of recombinant human full length GST-tagged PI4K2alpha expressed in insect cells at 10 uM
# Mus musculus [8] = test: Half life in Balb/c mouse at 1 mg/kg, iv; type: ADME, organism-based; conditions: in vivo
# Procedure, shortened: (§2)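 Intravenous PK in male Balb/C mice, n=3, at 1 mpk. Vehicle was 30% DMA or 15% NMP, depending on the compound.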
# Mus musculus [9] = test: Immunosuppressive activity in Balb/c mouse assessed as inhibition of anti-CD3-mediated T-cell activation by measuring IFNgamma release in plasma at 1 mg/kg, po pretreated for 30 mins followed by anti-CD3 stimulation measured after 180 mins by ELISA relative to control; type: functional
# Procedure, shortened: (§3)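 Balb/C mice (n=8 per group) were dosed orally with 1, 10 or 100 mpk in 0.1% Tween 80, 0.1% silicone antifoam, 1% methylcellulose (400 cps) vehicle, before anti-CD3 challenge. IFNγ release (pg/ml) was measured over a time course. Percent inhibition is the mean (±SEM) relative to the vehicle-treated positive control.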
# [10] = Apparent clearance in Balb/c mouse at 10 mg/kg, po after 1 hr; type: ADME, organism-based; conditions: in vivo
# Mus musculus [11] = test: (§4) Inhibition of allograft rejection in Balb/c mouse heterotopic cardiac transplantation model using C57BL/6 as cardiac donor assessed as long-term graft survival rate by measuring cardiac allograft function by daily palpitation at 100 mg/kg administered via oral gavage as qd for 28 days measured after treatment withdrawal; type: functional, organism-based
# [12] = Fraction unbound in mouse blood; type: ADME, tissue-based
# [13] = Apparent clearance in Balb/c mouse at 100 mg/kg, po after 1 hr; type: ADME, organism-based; conditions: in vivo
# Mus musculus [14] = test: Unbound Cmax in Balb/c mouse at 30 mg/kg, po after 1 hr; type: ADME, organism-based; conditions: in vivo
# Salmonella typhimurium [15] = test: Genotoxicity in Salmonella typhimurium TA98 up to 1667 ug/plate in presence or absence of liver S9 fraction by Ames test; type: toxicity, organism-based; conditions: salmonella enterica subsp. enterica serovar typhimurium
# Procedure, shortened: (§5)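 Three-strain bacterial miniAMES with TA1537, TA98 and TA100, with and without S9 activation. Top concentrations 500 and 1667 µg.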
# Mus musculus [16] = test: Volume of distribution at steady state in Balb/c mouse at 1 mg/kg, iv; type: ADME, organism-based; conditions: in vivo; procedure, shortened: as §2
# Mus musculus [17] = test: Unbound Cmax in Balb/c mouse at 10 mg/kg, po after 1 hr; type: ADME, organism-based; conditions: in vivo
# [18] = Unbound Tmax in Balb/c mouse at 10 to 100 mg/kg, po; type: ADME, organism-based; conditions: in vivo, read-out: fTmax
# in vitro [19] = conditions: mouse, liver microsomes
# Mus musculus [20] = test: Unbound Cmax in Balb/c mouse at 100 mg/kg, po after 1 hr; type: ADME, organism-based; conditions: in vivo
# Salmonella typhimurium [21] = test: Genotoxicity in Salmonella typhimurium TA1537 up to 1667 ug/plate in presence or absence of liver S9 fraction by Ames test; type: toxicity, organism-based; conditions: salmonella enterica subsp. enterica serovar typhimurium; procedure, shortened: as §5
# physchem [22] = conditions: pH 7.4 solution
# Mus musculus [23] = test: Immunosuppressive activity in po dosed Balb/c mouse assessed as inhibition of anti-CD3-mediated T-cell activation by measuring IFNgamma release in plasma pretreated for 30 mins followed by anti-CD3 stimulation measured after 180 mins by ELISA; type: functional, organism-based; procedure, shortened: as §3
# Mus musculus [24] = test: Immunosuppressive activity in OXA-induced Balb/c mouse T-cell dependent model of antibody response assessed as inhibition of IgG1 production in serum at 100 mg/kg, po qd pretreated for 30 mins followed by OXA challenge measured on day 14 post dose by ELISA; type: functional, organism-based
# Mus musculus [25] = test: Immunosuppressive activity in OXA-induced Balb/c mouse T-cell dependent model of antibody response assessed as inhibition of IgG1 production in serum at 100 mg/kg, po qd pretreated for 30 mins followed by OXA challenge measured on day 7 post dose by ELISA; type: functional, organism-based
# Mus musculus [26] = test: as §4, with “relative to control” for “measured after treatment withdrawal”; type: functional; conditions: 672 h
# in vitro [27] = conditions: human, liver microsomes
# Mus musculus [28] = test: Immunosuppressive activity in Balb/c mouse assessed as inhibition of anti-CD3-mediated T-cell activation by measuring IFNgamma release in plasma at 10 mg/kg, po pretreated for 30 mins followed by anti-CD3 stimulation measured after 180 mins by ELISA relative to control; type: functional; procedure, shortened: as §3
# Mus musculus [29] = test: Oral bioavailability in Balb/c mouse at 10 mg/kg after 1 hr; type: ADME, organism-based; conditions: in vivo, 1 h
# Procedure, shortened: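 Male Balb/C mice, n=3. Oral dose of 10 mpk as a homogeneous suspension of crystalline solid in 0.1% Tween 80, 0.1% silicone antifoam, 1% methylcellulose (400 cps) in water. I.v. dose of 1 mpk in 30% DMA or 15% NMP, depending on the compound. Bioavailability was extrapolated from the i.v./p.o. experiments.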
# [30] = target: Voltage-gated inwardly rectifying potassium channel KCNH2 (Homo sapiens, UniProt Q12809)
# physchem [31] = conditions: phosphate buffer, pH 7.4
# Mus musculus [32] = test: Unbound AUC in Balb/c mouse at 1 mg/kg, iv; type: ADME, organism-based; conditions: in vivo; procedure, shortened: as §2
# Mus musculus [33] = test: Immunosuppressive activity in Balb/c mouse assessed as inhibition of anti-CD3-mediated T-cell activation by measuring IFNgamma release in plasma at 100 mg/kg, po pretreated for 30 mins followed by anti-CD3 stimulation measured after 180 mins by ELISA relative to control; type: functional; procedure, shortened: as §3
# Mus musculus [34] = test: Unbound AUC (infinity) in Balb/c mouse at 30 mg/kg, po after 1 hr; type: ADME, organism-based; conditions: in vivo
# [35] = Apparent clearance in Balb/c mouse at 30 mg/kg, po after 1 hr; type: ADME, organism-based; conditions: in vivo
# Salmonella typhimurium [36] = test: Genotoxicity in Salmonella typhimurium TA100 up to 1667 ug/plate in presence or absence of liver S9 fraction by Ames test; type: toxicity, organism-based; conditions: salmonella enterica subsp. enterica serovar typhimurium; procedure, shortened: as §5
# Mus musculus [37] = test: Clearance in Balb/c mouse at 1 mg/kg, iv; type: ADME, organism-based; conditions: in vivo; procedure, shortened: as §2
# Mus musculus [38] = test: Unbound AUC (infinity) in Balb/c mouse at 10 mg/kg, po after 1 hr; type: ADME, organism-based; conditions: in vivo
# Voltage-gated inwardly rectifying potassium channel KCNH2, sequence (Q12809 whole entry): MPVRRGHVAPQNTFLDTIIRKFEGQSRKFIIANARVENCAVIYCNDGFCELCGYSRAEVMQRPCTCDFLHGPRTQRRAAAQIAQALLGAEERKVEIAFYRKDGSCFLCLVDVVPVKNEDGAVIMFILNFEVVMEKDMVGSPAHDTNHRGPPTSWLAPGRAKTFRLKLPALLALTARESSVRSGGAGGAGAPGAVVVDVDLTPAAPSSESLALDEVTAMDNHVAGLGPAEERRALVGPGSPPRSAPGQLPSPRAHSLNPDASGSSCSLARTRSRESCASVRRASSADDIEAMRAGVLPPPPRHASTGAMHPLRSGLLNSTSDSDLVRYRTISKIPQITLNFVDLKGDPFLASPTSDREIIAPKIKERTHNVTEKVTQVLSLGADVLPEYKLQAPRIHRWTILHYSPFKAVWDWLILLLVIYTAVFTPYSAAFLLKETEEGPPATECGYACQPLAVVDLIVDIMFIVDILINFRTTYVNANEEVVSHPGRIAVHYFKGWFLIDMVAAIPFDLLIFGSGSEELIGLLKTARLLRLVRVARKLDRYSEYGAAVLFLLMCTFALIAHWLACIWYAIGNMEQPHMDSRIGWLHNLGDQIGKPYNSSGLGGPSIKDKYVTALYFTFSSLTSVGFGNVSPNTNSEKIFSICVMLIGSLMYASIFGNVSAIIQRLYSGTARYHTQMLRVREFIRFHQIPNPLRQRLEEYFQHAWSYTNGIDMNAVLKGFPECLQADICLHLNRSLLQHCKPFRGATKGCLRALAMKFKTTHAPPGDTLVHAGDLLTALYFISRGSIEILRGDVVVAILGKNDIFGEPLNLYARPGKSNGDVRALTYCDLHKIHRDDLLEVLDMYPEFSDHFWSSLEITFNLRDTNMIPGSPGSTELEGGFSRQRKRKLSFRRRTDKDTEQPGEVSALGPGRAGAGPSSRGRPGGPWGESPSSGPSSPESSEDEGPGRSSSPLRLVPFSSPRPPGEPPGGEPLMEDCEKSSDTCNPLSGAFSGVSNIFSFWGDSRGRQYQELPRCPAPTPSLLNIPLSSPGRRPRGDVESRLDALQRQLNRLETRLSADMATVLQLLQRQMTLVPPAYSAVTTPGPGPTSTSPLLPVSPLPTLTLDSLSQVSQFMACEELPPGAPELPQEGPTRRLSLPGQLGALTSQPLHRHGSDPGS
# Phosphatidylinositol 4-kinase type 2-beta (Homo sapiens), sequence (Q8TCG2 whole entry): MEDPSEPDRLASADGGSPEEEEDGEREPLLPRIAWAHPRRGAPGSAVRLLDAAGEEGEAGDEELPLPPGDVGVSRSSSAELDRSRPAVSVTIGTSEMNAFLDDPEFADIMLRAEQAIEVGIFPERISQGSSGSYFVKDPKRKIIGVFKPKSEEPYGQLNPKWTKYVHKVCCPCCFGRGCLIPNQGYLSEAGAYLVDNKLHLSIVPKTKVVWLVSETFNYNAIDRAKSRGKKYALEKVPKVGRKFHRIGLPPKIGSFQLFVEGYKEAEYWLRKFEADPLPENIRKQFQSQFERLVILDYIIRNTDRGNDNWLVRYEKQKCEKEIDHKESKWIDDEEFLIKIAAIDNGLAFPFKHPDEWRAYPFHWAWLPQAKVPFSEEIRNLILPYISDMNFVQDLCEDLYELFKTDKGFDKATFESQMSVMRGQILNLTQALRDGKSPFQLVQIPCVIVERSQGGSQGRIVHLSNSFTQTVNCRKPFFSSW
# Phosphatidylinositol 4-kinase type 2-alpha (Homo sapiens), sequence (Q9BTU6 whole entry): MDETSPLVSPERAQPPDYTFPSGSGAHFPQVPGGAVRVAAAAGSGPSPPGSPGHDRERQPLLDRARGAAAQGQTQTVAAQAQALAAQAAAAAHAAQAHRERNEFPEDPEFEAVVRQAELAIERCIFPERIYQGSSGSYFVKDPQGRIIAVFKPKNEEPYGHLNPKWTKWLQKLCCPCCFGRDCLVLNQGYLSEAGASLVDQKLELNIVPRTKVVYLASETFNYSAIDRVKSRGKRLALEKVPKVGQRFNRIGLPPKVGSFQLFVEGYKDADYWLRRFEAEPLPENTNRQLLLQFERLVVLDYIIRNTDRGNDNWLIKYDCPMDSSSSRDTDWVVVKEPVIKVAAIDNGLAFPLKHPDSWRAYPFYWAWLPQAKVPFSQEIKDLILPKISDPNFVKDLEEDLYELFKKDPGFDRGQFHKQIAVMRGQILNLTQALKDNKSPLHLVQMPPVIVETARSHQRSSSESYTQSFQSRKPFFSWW
# Phosphatidylinositol 4-kinase alpha (Homo sapiens), sequence (P42356 whole entry, looked up): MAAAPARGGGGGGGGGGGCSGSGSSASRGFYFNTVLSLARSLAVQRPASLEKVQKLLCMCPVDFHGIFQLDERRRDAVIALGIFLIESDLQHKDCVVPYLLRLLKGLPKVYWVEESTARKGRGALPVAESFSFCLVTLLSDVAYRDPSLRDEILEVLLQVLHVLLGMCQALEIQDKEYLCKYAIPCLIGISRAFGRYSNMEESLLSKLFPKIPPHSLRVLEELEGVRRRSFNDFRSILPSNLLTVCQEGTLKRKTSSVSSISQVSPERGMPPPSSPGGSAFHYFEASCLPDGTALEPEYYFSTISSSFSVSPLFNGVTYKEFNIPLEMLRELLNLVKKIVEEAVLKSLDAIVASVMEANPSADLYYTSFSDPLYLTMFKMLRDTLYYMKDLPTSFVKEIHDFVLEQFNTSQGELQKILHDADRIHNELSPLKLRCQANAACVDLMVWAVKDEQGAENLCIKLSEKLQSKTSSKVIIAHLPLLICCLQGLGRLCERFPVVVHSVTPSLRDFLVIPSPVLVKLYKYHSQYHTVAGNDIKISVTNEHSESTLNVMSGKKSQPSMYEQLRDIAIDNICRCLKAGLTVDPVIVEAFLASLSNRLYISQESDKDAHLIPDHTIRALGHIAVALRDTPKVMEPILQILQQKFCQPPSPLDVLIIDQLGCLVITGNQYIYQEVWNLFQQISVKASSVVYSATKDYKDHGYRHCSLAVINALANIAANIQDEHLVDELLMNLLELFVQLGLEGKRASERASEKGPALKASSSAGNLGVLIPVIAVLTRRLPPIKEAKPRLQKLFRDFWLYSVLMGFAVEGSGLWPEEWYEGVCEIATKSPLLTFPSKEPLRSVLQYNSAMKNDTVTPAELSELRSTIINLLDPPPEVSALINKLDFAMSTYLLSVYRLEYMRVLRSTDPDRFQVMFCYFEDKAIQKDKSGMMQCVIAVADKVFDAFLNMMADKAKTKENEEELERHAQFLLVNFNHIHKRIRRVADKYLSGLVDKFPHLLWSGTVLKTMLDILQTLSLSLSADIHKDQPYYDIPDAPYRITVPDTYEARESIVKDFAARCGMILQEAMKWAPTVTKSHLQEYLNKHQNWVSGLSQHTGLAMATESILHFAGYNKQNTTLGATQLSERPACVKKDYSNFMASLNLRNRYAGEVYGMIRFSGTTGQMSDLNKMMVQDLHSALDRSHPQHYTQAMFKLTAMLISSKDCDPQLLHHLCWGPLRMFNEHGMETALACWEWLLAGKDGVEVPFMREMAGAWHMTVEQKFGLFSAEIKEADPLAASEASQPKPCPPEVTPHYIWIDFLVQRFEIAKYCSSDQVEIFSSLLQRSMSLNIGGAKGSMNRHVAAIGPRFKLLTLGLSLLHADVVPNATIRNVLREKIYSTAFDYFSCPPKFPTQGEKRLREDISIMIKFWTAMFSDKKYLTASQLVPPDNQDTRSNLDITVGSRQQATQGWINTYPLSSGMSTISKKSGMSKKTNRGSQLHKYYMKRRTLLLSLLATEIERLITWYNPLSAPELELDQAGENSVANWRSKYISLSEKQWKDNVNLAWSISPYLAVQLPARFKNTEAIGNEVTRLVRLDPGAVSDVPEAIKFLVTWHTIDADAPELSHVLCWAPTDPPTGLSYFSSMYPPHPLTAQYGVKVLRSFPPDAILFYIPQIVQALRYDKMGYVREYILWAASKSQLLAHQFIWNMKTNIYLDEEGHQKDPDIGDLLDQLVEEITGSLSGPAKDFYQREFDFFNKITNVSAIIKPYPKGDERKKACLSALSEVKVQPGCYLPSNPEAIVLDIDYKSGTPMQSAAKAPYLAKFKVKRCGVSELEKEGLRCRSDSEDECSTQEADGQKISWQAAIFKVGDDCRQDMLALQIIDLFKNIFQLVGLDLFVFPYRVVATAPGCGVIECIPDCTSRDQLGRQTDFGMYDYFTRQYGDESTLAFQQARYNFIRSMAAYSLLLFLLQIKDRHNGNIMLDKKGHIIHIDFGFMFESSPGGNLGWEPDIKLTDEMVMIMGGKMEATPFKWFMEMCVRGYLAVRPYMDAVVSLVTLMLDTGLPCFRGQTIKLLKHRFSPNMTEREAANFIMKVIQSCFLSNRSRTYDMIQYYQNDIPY
# Cytochrome P450 3A4, sequence (P08684 whole entry): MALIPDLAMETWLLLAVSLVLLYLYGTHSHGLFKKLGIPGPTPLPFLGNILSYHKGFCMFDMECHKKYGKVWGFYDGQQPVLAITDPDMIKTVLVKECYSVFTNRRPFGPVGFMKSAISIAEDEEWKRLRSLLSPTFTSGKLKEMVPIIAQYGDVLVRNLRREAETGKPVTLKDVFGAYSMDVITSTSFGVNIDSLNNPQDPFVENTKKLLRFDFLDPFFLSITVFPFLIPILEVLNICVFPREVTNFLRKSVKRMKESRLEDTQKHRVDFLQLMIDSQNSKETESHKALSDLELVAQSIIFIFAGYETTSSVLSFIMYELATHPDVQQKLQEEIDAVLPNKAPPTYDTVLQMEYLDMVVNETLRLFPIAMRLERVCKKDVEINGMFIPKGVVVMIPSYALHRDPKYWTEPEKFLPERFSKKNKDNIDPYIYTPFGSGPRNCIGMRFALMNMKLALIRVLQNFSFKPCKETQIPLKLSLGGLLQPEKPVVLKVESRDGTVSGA
smiles,measurement,setting,value
COc1ccc(N)c(C)c1.Cl,Activity,Salmonella typhimurium [1],Non-Toxic
same,Activity,Salmonella typhimurium [2],Non-Toxic
same,Activity,Salmonella typhimurium [3],Non-Toxic
COc1ccc(NC(=O)N2CCN(c3nc(N)nc4scnc34)CC2)cc1,inhibition,[4],inactive
same,inhibition,[5],inactive
same,fAUC,Mus musculus [6],3.907 µM·h
same,IC50,Cytochrome P450 3A4,> 20 µM
same,inhibition,[7],inactive
same,t1/2,Mus musculus [8],Nd(Insoluble)
same,inhibition in vivo at 1 mg/kg,Mus musculus [9],24.6%
same,CL/F,[10],80 mL/min/kg
same,inhibition,Mus musculus [11],Active
same,fraction unbound,[12],0.061
same,CL/F,[13],86 mL/min/kg
same,fCmax,Mus musculus [14],444 nM
same,Activity,Salmonella typhimurium [15],Non-Toxic
same,Vdss,Mus musculus [16],Nd(Insoluble)
same,fCmax,Mus musculus [17],154 nM
same,Tmax,[18],1 h
same,"microsomal CLint at 0.75 h, 3 µM",in vitro [19],15 µL/min/mg
same,fCmax,Mus musculus [20],967 nM
same,Activity,Salmonella typhimurium [21],Non-Toxic
same,solubility kinetic at 1.5 h,physchem [22],85 µM
same,inhibition,Mus musculus [23],Dose-dependent effect
same,inhibition,Mus musculus [24],Active
same,inhibition,Mus musculus [25],Active
same,survival at 100 mg/kg,Mus musculus [26],50%
same,"microsomal CLint at 0.75 h, 3 µM",in vitro [27],21 µL/min/mg
same,inhibition in vivo at 10 mg/kg,Mus musculus [28],54.9%
same,F,Mus musculus [29],Nd(Insoluble)
same,IC50,[30],28 µM
same,logD at 1.5 h,physchem [31],1.85
same,fAUC,Mus musculus [32],Nd(Insoluble)
same,inhibition in vivo at 100 mg/kg,Mus musculus [33],87.5%
same,fAUC,Mus musculus [34],0.769 µM·h
same,CL/F,[35],112 mL/min/kg
same,Activity,Salmonella typhimurium [36],Non-Toxic
same,CL,Mus musculus [37],Nd(Insoluble)
same,fAUC,Mus musculus [38],0.332 to 0.333 µM·h
